# Columns and labels:
# [1] = system: HeLa; experiment: Induction of apoptosis in human HeLa cells assessed as early apoptotic cells at 2.5 uM after 24 hrs by Annexin-V-FITC/propidium iodide staining based flow cytometry (reference value: 2.98%); assay type: functional
# How it was run: (§1)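 HeLa seeded at 2 × 10⁵ cells/well. Dose series was 0, 1.25, 2.5, 5 and 10 μM for 24 h; time course was 5 μM for 12, 24, 36 or 48 h. Trypsinized and washed in ice-cold PBS, then stained in binding buffer with Annexin V-FITC and PI for 10 min in the dark. Flow cytometry scored early (Annexin⁺/PI⁻) and late (Annexin⁺/PI⁺) apoptotic cells.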
# [2] = system: HeLa; experiment: Cell cycle arrest in human HeLa cells assessed as accumulation at S phase at 10 uM after 24 hrs by propidium iodide staining based flow cytometry (reference value: 18.16%); assay type: functional
# [3] = species on record: Homo sapiens; experiment: Selectivity index, ratio of IC50 for COX1 (unknown origin) to ratio of IC50 for COX2 (unknown origin)
# How it was run: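 Enzyme ELISA kit: COX-1 or COX-2 preincubated with compound at 0, 1, 10 or 100 μM for 10 min at 37 °C in 0.1 M Tris-HCl pH 8.0, 5 mM EDTA, 2 mM phenol, 1 μM heme. Started with 100 μM arachidonic acid for 2 min at 37 °C, stopped with 1 M HCl. PGH₂ reduced by stannous chloride; PGF2α read by enzyme immunoassay at 450 nm. Index taken as the ratio of the COX IC50 values.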
# [4] = system: HEK-293T; experiment: Cytotoxicity against human 293T cells after 48 hrs by MTT assay; assay type: cell-based
# [5] = system: HeLa; experiment: Induction of apoptosis in human HeLa cells assessed as necrotic cells at 5 uM after 24 hrs by Annexin-V-FITC/propidium iodide staining based flow cytometry (reference value: 0.242 to 1.12%); assay type: functional
# How it was run: (§2)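 HeLa cells in DMEM with 10% FBS, penicillin/streptomycin, 37 °C, 5% CO₂; seeded 2 × 10⁵ cells/well in six-well plates, treated at 0, 1.25, 2.5, 5 and 10 μM for 24 h, or at 5 μM for 12, 24, 36 or 48 h. Cells trypsinized, washed in ice-cold PBS, stained in binding buffer with Annexin V-FITC and PI for 10 min in the dark, then analyzed by flow cytometry.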
# [6] = system: HeLa; experiment: Induction of apoptosis in human HeLa cells assessed as late apoptotic cells at 5 uM after 24 hrs by Annexin-V-FITC/propidium iodide staining based flow cytometry (reference value: 1.72 to 2.57%); assay type: functional; how it was run: as §1
# [7] = target: T1, Prostaglandin G/H synthase 2 (Homo sapiens, UniProt P35354); experiment: Inhibition of COX2 (unknown origin) using arachidonic acid as substrate pretreated for 10 mins followed by substrate addition and measured after 2 mins by ELISA
# T1 sequence (P35354 whole entry): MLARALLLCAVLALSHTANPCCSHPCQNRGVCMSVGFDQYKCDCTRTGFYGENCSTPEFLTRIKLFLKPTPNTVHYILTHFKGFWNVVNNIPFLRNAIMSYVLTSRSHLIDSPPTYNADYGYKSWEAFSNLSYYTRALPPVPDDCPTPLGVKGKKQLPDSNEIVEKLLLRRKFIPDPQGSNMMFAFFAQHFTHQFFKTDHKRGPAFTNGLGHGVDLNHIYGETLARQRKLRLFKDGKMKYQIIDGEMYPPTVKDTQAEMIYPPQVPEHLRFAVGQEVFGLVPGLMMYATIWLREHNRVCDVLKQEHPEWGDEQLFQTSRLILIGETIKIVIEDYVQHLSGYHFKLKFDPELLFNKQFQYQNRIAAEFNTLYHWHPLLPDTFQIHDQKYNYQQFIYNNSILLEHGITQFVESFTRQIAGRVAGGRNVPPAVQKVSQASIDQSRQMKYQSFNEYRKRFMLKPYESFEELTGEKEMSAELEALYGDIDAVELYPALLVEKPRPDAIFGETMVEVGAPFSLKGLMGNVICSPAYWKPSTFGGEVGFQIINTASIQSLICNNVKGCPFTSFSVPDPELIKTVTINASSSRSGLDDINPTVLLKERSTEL
# [8] = system: HeLa; experiment: Induction of apoptosis in human HeLa cells assessed as early apoptotic cells at 5 uM after 48 hrs by Annexin-V-FITC/propidium iodide staining based flow cytometry (reference value: 1.24%); assay type: functional; how it was run: as §1
# [9] = system: HeLa; experiment: Disruption of mitochondrial membrane potential in human HeLa cells assessed as collapse of the mitochondrial membrane potential at 1.25 uM after 12 hrs by JC1 staining based flow cytometry (reference value: 0.768%); assay type: functional
# [10] = target: Prostaglandin G/H synthase 1 (Homo sapiens, UniProt P23219); experiment: Inhibition of COX1 (unknown origin) using arachidonic acid as substrate pretreated for 10 mins followed by substrate addition and measured after 2 mins by ELISA; assay type: ADME
# [11] = system: HeLa; experiment: Induction of apoptosis in human HeLa cells assessed as necrotic cells at 2.5 uM after 24 hrs by Annexin-V-FITC/propidium iodide staining based flow cytometry (reference value: 0.242%); assay type: functional; how it was run: as §1
# [12] = system: MCF7; experiment: Antiproliferative activity against human MCF7 cells after 48 hrs by MTT assay; assay type: functional, cell-based; conditions: MCF7, 48 h
# [13] = system: HeLa; experiment: Induction of apoptosis in human HeLa cells assessed as late apoptotic cells at 2.5 uM after 24 hrs by Annexin-V-FITC/propidium iodide staining based flow cytometry (reference value: 1.72%); assay type: functional; how it was run: as §1
# [14] = system: HeLa; experiment: Induction of apoptosis in human HeLa cells assessed as early apoptotic cells at 1.25 uM after 24 hrs by Annexin-V-FITC/propidium iodide staining based flow cytometry (reference value: 2.98%); assay type: functional; how it was run: as §1
# [15] = system: HeLa; experiment: Cell cycle arrest in human HeLa cells assessed as accumulation at G1 phase after 24 hrs by propidium iodide staining based flow cytometry; assay type: functional
# [16] = system: HeLa; experiment: Induction of apoptosis in human HeLa cells assessed as live cells at 5 uM after 48 hrs by Annexin-V-FITC/propidium iodide staining based flow cytometry (reference value: 95.1%); assay type: functional; how it was run: as §1
# [17] = system: HeLa; experiment: Induction of apoptosis in human HeLa cells assessed as necrotic cells at 5 uM after 12 hrs by Annexin-V-FITC/propidium iodide staining based flow cytometry (reference value: 1.12%); assay type: functional; how it was run: as §1
# [18] = system: HeLa; experiment: Induction of apoptosis in human HeLa cells assessed as necrotic cells at 5 uM after 36 hrs by Annexin-V-FITC/propidium iodide staining based flow cytometry (reference value: 1.12%); assay type: functional; how it was run: as §2
# [19] = system: HeLa; experiment: Induction of apoptosis in human HeLa cells assessed as live cells at 10 uM after 24 hrs by Annexin-V-FITC/propidium iodide staining based flow cytometry (reference value: 94.6%); assay type: functional; how it was run: as §1
# [20] = system: HeLa; experiment: Cell cycle arrest in human HeLa cells assessed as accumulation at G2/M phase at 10 uM after 24 hrs by propidium iodide staining based flow cytometry (reference value: 21.45%); assay type: functional
# [21] = system: HeLa; experiment: Disruption of mitochondrial membrane potential in human HeLa cells assessed as intact mitochondrial membrane at 1.25 uM after 12 hrs by JC1 staining based flow cytometry (reference value: 99.2%); assay type: functional
# [22] = system: HeLa; experiment: Induction of apoptosis in human HeLa cells assessed as late apoptotic cells at 5 uM after 36 hrs by Annexin-V-FITC/propidium iodide staining based flow cytometry (reference value: 2.57%); assay type: functional; how it was run: as §1
# Chain of Prostaglandin G/H synthase 1 (P23219 whole entry): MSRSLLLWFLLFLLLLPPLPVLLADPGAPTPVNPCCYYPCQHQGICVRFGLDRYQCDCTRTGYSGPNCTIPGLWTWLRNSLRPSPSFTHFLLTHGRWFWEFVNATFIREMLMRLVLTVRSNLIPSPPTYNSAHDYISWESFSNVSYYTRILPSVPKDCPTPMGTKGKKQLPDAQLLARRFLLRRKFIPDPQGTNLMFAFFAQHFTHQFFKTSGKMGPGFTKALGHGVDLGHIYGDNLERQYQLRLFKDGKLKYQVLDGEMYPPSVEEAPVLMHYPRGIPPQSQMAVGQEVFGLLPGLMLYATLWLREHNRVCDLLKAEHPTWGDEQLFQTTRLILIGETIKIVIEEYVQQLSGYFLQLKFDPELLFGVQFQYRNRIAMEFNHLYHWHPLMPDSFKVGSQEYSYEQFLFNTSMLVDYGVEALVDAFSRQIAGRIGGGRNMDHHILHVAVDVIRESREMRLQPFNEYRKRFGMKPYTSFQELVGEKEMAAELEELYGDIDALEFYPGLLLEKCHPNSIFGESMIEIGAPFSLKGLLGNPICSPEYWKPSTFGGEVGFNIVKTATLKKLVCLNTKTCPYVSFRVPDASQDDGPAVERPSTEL
compound,measurement,setting,value
COc1ccc(-c2cc(COC(=O)COc3cc(O)c4c(=O)cc(-c5ccccc5)oc4c3)nn2-c2ccc(C)cc2)cc1,Activity,[1],16.6%
same,Activity,[2],14.82%
same,Ratio IC50,[3],206
same,IC50,[4],194 µM
same,Activity,[5],0.073 - 0.427%
same,Activity,[6],0.9 - 7.15%
same,IC50,[7],0.23 µM
same,Activity,[8],73.2%
same,Activity,[9],3.1%
same,IC50,[10],47.5 µM
same,Activity,[11],0.332%
same,IC50,[12],3.23 µM
same,Activity,[13],8.28%
same,Activity,[14],12.6%
same,Activity,[15],Dose-dependent effect
same,Activity,[16],18.1%
same,Activity,[17],1.71%
same,Activity,[18],2.08%
same,Activity,[19],51.4%
same,Activity,[20],5.24%
same,Activity,[21],96.5%
same,Activity,[22],7.82%
